Source: PubChem BioAssay
Casp6 inh – human caspase-6 inhibitors, primary screen, biochemical, VEID-R110 fluorescence, single point, set 2; P55212; inhibition, % at 12.5 µM; AID 686996, 2013; purified caspase-6, Z-VEID-R110 cleavage fluorescence; 350,000 tested, 0.53% active;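 active = mean inhibition across replicates at least about 35%, with every replicate also reaching that limit, limit read from the data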;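 also: 0% = median of neutral control wells and 100% = no fluorescence left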
Target sequence (P55212 24-179 limits assumed): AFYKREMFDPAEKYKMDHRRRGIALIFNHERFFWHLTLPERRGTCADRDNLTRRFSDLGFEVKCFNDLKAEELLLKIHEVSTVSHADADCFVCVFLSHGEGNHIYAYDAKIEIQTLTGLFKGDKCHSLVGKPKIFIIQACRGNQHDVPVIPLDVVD
Target sequence (P55212 194-293 limits assumed): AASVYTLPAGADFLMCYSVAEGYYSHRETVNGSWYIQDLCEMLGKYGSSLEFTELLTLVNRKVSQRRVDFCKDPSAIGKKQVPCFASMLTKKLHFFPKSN
RAD52 inh – RAD52 DNA annealing inhibitors, primary screen, biochemical, FRET, single point, set 2; 360,000 tested, 0.46% active; DNA repair protein RAD52 homolog (Homo sapiens), P43351; recombinant RAD52 DNA annealing, FRET fluorescence; inhibition, % at 18.7 µM; AID 651710, 2012;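 active = every replicate showing at least 50% inhibition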
MLL AF4-AF9 inh – inhibitors of AF4 peptide binding to AF9, primary screen, biochemical, AlphaScreen, biotin-AF4 peptide, FLAG-AF9, single point. inhibition, % at 10 µM. 350,000 tested, 0.47% active. AID 651704, 2012;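 active = every replicate reaching a set inhibition limit, whatever the replicate mean, cut at about 25% in these data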;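 also: 0% = plate neutral control median and 100% = total signal loss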
S100A4 MyoIIA – inhibitors of S100A4-myosin IIA peptide binding, primary screen, biochemical, fluorescence polarization, TAMRA-MyoIIA peptide. Protein S100-A4 (Homo sapiens), P26447. inhibition, % at 10.7 µM. 360,000 tested, 0.14% active;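 active = mean inhibition of at least 70% across replicates, with every replicate also reaching that level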
Target sequence (P26447 whole entry, looked up): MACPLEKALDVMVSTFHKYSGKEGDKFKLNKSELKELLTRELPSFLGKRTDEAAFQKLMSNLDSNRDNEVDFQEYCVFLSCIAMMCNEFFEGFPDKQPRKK
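Test system – S100A4 monomer (human) · Compound – single-point compound testing · Schedule – 5 min incubation before reading · Probe or stimulus – TAMRA-labelled myosin IIA heavy-chain peptide probe, 5 nM · Benchmarks – neutral control DMSO, positive control TFP · Medium – Calcium-containing HEPES buffer, pH 7.2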
RAD54 branch – inhibitors of human RAD54 branch migration, primary screen, biochemical, fluorescence, single point | RAD54 Holliday junction branch migration, FAM/BHQ fluorescence | 360,000 tested, 0.14% active | inhibition, % at 10.4 µM | DNA repair and recombination protein RAD54-like (Homo sapiens), Q92698 | AID 602329, 2012;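 active = mean normalized replicate activity at least 40 and at least half of replicates scoring 40 or more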;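 also: 0% = median of neutral control wells and 100% = median of positive control wells; inhibitors cause a drop in the FAM fluorescence signal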
Xi reactivation – activators of inactive X chromosome reactivation, primary screen, imaging, XiGFP fibroblasts, GFP high-content imaging, set 2; XiGFP mouse fibroblasts, % GFP-positive cells imaging, 3 d; cells co-treated with 5-aza-dC sensitizer; scaled so ellipticine positive control = 100%; activation, % at 7.58 µM; 360,000 tested, 0.055% active; AID 743238, 2013;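 active = mean normalized replicate activation at least 10% and every replicate at or above 10%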;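 also: 0% = median of on-plate neutral control wells and 100% = ellipticine 6 µM median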
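assay system = SV40-immortalized XiGFP fibroblast cells, line 68-5-11 | buffer or medium = DMEM plus 5-aza-dC sensitizer | doses = single-point pinned compound dosing | times = 3-day compound exposure, then 15 min fixation at room temperature | benchmarks = positive control ellipticine, 6 µM final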
* marks the source's active call; other numbers are inactive results; · = no result shown; ! = repeats disagree. The list is not random: actives were taken first. Their share in the collection is about 1.3%.

SMILES	Casp6 inh	RAD52 inh	MLL AF4-AF9 inh	S100A4 MyoIIA	RAD54 branch	Xi reactivation
CC(=O)N1C[C@@H]2C(c3ccc(Br)cc3)[C@H](C1)N2CC1CC1 (stereo partly drawn)	·	·	·	·	·	0.2
CN1CCN(c2ccc(/C=C3\C(=O)NC(=S)N(c4cccc(Br)c4)C3=O)o2)CC1	·	·	·	·	·	0.0
C=CCN1[C@@H]2CN(C(=O)NC(C)C)C[C@H]1C2c1ccccc1 (stereo partly drawn)	·	·	·	·	·	0.4
O=[N+]([O-])c1ccccc1Cl	-3.5	-5.0	·	10.7	·	·
O=C(Cc1ccncc1)N1CCCCN2[C@@H](CO)[C@@H](c3ccc(C#CC4(O)CCCC4)cc3)[C@@H]2C1	-1.2	-3.0	0.1	-5.7	7.6	0.2
O=C1NC(=O)C(Sc2ccccc2[N+](=O)[O-])C(=O)N1	37.7*	1.0	1.4	-0.5	-2.3	0.1
CCOC(=O)c1ccc(N=Cc2c(O)n(-c3ccc(OC)cc3)c(=S)[nH]c2=O)cc1	1.8	-184.2	-1.0	-60.3	·	0.2
CCOC(=O)[C@@H]1[C@@H]2NC(=S)N(C)[C@@]1(C)Oc1ccccc12	1.1	1.4	-5.3	-1.5	9.0	·
CS(=O)(=O)N1C[C@@H]2C(c3ccc(Br)cc3)[C@H](C1)N2CC1CC1 (stereo partly drawn)	·	·	·	·	·	0.3
O=C(O)c1ccc([N+](=O)[O-])c([N+](=O)[O-])c1	40.8*	-11.1	-2.2	-0.4	10.3	0.0
C=CCN1[C@@H]2CN(C(C)=O)C[C@H]1C2c1ccccc1 (stereo partly drawn)	·	·	·	·	·	0.3
CN(C)C1C(=O)C(C(N)=O)=C(O)C2(O)C(=O)C3=C(O)c4c(O)cccc4C(C)(O)C3C(O)C12 (stereo not drawn)	53.3*	-8.5	6.5	-1.3	7.3	0.2
O=C(Cc1ccccn1)N1CC2(C1)[C@H](c1ccccc1)[C@@H](CO)N2Cc1ccccn1	-1.3	-156.4	2.5	22.4	·	0.0
CCOC(=O)c1ccc(N=Cc2c(O)n(-c3ccccc3F)c(=S)[nH]c2=O)cc1	-0.5	-332.7	-4.8	121.9*	-8.3	0.0
O=C(O)[C@@H]1[C@@H](CO)[C@@H]2Cn3c(ccc(C4=CCCC4)c3=O)[C@H]1N2C(=O)Cc1ccccn1	2.9	-25.3	0.6	2.4	5.8	0.0
O=c1[nH]c(=O)n(Cc2ccco2)c(O)c1C=NC1CCN(Cc2ccccc2)CC1	-2.7	-10.8	48.2*	-5.2	4.9	0.0
O=c1[nH]c(=O)n(Cc2ccco2)c(O)c1/C=N/N1CCCCCC1	-1.6	-10.8	3.8	-4.1	4.8	0.0
Cc1ccc(/C=C2\C(=O)NC(=S)N(c3cccc(F)c3)C2=O)o1	48.2*	-198.9	-6.0	-22.9	-9.3	-0.1
COc1ccc(N2C(=O)/C(=C/c3ccc(C)o3)C(=O)NC2=S)cc1	40.0*	-102.9	-2.8	-15.0	-8.8	0.0
Cc1ccc(C(=O)N[C@@H](C)CN2C3=NC[C@@H](Cc4ccccc4)N3C[C@H]2Cc2ccc(O)cc2)cc1Br	0.1	31.1	27.3*	1.8	·	0.0
CC(=O)N1C2CN(C)CC1C2c1ccc(Br)cc1 (stereo not drawn)	·	·	·	·	·	0.4
C/C=C/c1ccc(C2[C@@H]3CN(C(=O)CN(C)C)C[C@H]2N3)cc1 (stereo partly drawn)	-1.0	57.8*!	14.1	-1.2	·	0.2
CCOc1ccc(N2C(=O)/C(=C/c3ccc(C)o3)C(=O)NC2=S)cc1	22.3	-165.0	-1.9	-13.8	-21.0	0.1
Cc1ccsc1/C=C1\C(=O)NC(=S)N(C)C1=O	4.9	-50.6	5.7	-71.7	-2.2	0.4
O=C1CNC[C@H]2[C@@H](c3ccc(Br)cc3)[C@@H](CO)N12	-0.4	19.2	-3.8	2.0	·	0.1
COc1ccc(/C=C2\C(=O)NC(=S)N(C)C2=O)cc1C	46.0*	-45.4	0.9	-3.7	·	0.6
